Data: ChEMBL document CHEMBL1777690, “Synthesis and SAR studies of novel 2-(6-aminomethylaryl-2-aryl-4-oxo-quinazolin-3(4H)-yl)acetamide vasopressin V1b receptor antagonists” (Bioorg Med Chem Lett, 2011)
pIC50: −log10 of the molar value. Active and inactive are the calls of the source. The rule behind the calls is not given here.

Legend:
[1] = biological target: T1, Vasopressin V1b receptor (Homo sapiens, UniProt P47901); assay: Displacement of [3H]AVP from human vasopressin V1b receptor expressed in CHO cells co-expressing VIP-luciferase by scintillation counting-based whole cell binding assay
T1 sequence (P47901 whole entry): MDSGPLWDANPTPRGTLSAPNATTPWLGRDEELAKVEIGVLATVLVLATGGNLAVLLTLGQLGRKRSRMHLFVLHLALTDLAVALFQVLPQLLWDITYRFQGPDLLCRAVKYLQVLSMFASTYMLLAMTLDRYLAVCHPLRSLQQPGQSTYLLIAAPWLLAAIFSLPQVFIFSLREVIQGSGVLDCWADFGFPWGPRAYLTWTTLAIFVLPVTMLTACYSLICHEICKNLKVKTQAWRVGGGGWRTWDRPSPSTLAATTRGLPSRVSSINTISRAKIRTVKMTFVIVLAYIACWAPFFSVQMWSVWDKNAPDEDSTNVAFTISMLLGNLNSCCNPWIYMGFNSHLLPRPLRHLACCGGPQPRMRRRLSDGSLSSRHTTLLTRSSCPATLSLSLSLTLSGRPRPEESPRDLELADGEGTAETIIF
Summary of the method: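 Whole-cell binding in CHO cells stably expressing human V1b (VIP-luciferase line), grown at 37 °C, 5% CO2 in DMEM/F12 with 10% FBS and 0.4 mg/mL G418. Seeded at 30,000 cells, cultured overnight, washed with PBS. Serially diluted compound with 5 nM [3H]-AVP (final) in PBS, 10 mM MgCl2, 0.1% BSA, 1% DMSO, 30 min at room temperature. Wells washed, dried, scintillation counted.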

[2] = Intrinsic clearance in human liver microsomes
[3] = Apparent permeability of the compound from apical to basolateral side in human Caco2 cell membrane; details: Caco-2
[4] = Clearance in Wistar rat at 1 mg/kg, iv; type: ADME, organism-based; set-up: dose 1 mg/kg, route intravenous; details: in vivo
Summary of the method: (§1)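 Male Wistar rats. iv dose 1 mg/kg in 10% (v/v) DMA in water. po dose 5 mg/kg in 5% (v/v) mulgofen in saline. Oral AUC reported as AUCt, iv AUC as AUCinf. Values given as mean ± spread.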

[5] = Elimination half life in Wistar rat at 1 mg/kg, iv; type: ADME, organism-based; set-up: dose 1 mg/kg, route intravenous; details: in vivo, read-out: beta t1/2 (converted); summary of the method: as §1
[6] = Volume of distribution at steady state in Wistar rat at 1 mg/kg, iv; type: ADME, organism-based; set-up: dose 1 mg/kg, route intravenous; details: in vivo, read-out: Vdss; summary of the method: as §1
[7] = AUC (infinity) in Wistar rat at 1 mg/kg, iv; type: ADME, organism-based; set-up: time infinity, dose 1 mg/kg, route intravenous; details: plasma
Summary of the method: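 Male Wistar rats given a single intravenous dose of 1 mg/kg in 10% (v/v) DMA in water. AUC taken to infinity from plasma concentrations. Value reported as mean ± variability.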

[8] = AUCt in Wistar rat at 5 mg/kg, po; type: ADME, organism-based; set-up: dose 5 mg/kg, route oral; details: plasma; summary of the method: as §1
[9] = Oral bioavailability in Wistar rat at 5 mg/kg, po; type: ADME, organism-based; details: in vivo; summary of the method: as §1
[10] = biological target: T2, Vasopressin V1b receptor (Homo sapiens) (UniProt P47901); assay: Antagonist activity at human vasopressin V1b receptor expressed CHO cells co-expressing VIP-luciferase assessed as reporter gene linked AVP-mediated intracellular calcium mobilization; type: functional, cell-based
T2 sequence (whole entry): T1 sequence (P47901 whole entry)

[11] = organism: Homo sapiens; assay: Selectivity ratio for human vasopressin V1b receptor over human vasopressin V1a receptor
[12] = organism: Homo sapiens; assay: Selectivity ratio for human vasopressin V1b receptor over human vasopressin V2 receptor
[13] = organism: Homo sapiens; assay: Selectivity ratio for human vasopressin V1b receptor over human oxytocin receptor
[14] = Inhibition of human Cytochrome P450; type: ADME
[15] = tested on: Rattus norvegicus; assay: Reduction in desmopressin/CRH-induced ACTH release in po dosed rat hyphalamic-pituitary-adrenal hyperactivity model; type: functional, organism-based
Summary of the method: (§2)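 Rats dosed orally with compound or vehicle (5% mulgofen in saline) at T=0. CRH (0.3 µg/kg) or PBS given iv via jugular catheter at T+100 min. dDAVP (0.5 mg/kg) or PBS given iv at T+120 min. 0.5 ml blood taken at T+130 min, kept on ice, centrifuged at 4 °C, plasma stored at -40 °C. ACTH measured by ELISA, drug level by mass spectrometry.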

[16] = tested on: Rattus norvegicus; assay: Reduction in desmopressin-induced ACTH release in rat hyphalamic-pituitary-adrenal hyperactivity model at 10 mg/kg, po; type: functional, organism-based; set-up: dose 10 mg/kg; summary of the method: as §2
[17] = Apparent permeability of the compound from basolateral to apical side in human Caco2 cell membrane; type: ADME, cell-based; details: Caco-2

COc1cccc(-c2nc3ccc(-c4cccc(CN5CCC5)c4)cc3c(=O)n2CC(=O)NC(C)C)c1
pIC50 [1]: 7.34

COc1cccc(-c2nc3ccc(-c4cc(CN(C)C)ccn4)cc3c(=O)n2CC(=O)NC(C)C)c1
pIC50 [1]: 7.28

CCCNC(=O)Cn1c(-c2ccccc2)nc2ccc(-c3cccc(CN4CCC4)c3)cc2c1=O
pIC50 [1]: 5.63

COc1cc(-c2nc3ccc(-c4cccc(CN(C)C)c4)cc3c(=O)n2CC(=O)NC(C)C)ccc1F
pIC50 [1]: 9.00 | microsomal CLint [2]: < 12 µL/min/mg | Papp A→B [3]: 6.8 ×10⁻⁶ cm/s | clearance [4]: 40.2 mL/min/kg | half-life [5]: 1.61 h | Vd [6]: 4.85 L/kg | AUC(0-inf) [7]: 441 ng·h/mL | AUC(0-t) [8]: 930 ng·h/mL | bioavailability [9]: 45% | Activity [10]: Active | fold change (FC) [11]: > 10000 | fold change (FC) [12]: > 10000 | fold change (FC) [13]: > 10000 | pIC50 [14]: < 4.77 | inhibition [15]: Dose-dependent effect | inhibition [16]: Active | Papp B→A [17]: 9.1 ×10⁻⁶ cm/s

COCCNCc1cccc(-c2ccc3nc(-c4ccccc4)n(CC(=O)NCC4CC4)c(=O)c3c2)c1
pIC50 [1]: 6.19

COc1cccc(-c2nc3ccc(-c4ccc(CN(C)C)o4)cc3c(=O)n2CC(=O)NC(C)C)c1
pIC50 [1]: 6.15

O=C(Cn1c(-c2ccccc2)nc2ccc(-c3cccc(CN4CCOCC4)c3)cc2c1=O)NCC1CC1
pIC50 [1]: 7.10

CCN(CC)Cc1cccc(-c2ccc3nc(-c4ccccc4)n(CC(=O)NCC4CC4)c(=O)c3c2)c1
pIC50 [1]: 6.27

O=C(Cn1c(-c2ccccc2)nc2ccc(-c3cccc(CN4CCC4)c3)cc2c1=O)NC1CC1
pIC50 [1]: 5.59

O=C(Cn1c(-c2ccccc2)nc2ccc(-c3cccc(CN4CCC4)c3)cc2c1=O)NCC1CC1
pIC50 [1]: 6.56

O=C(Cn1c(-c2ccccc2)nc2ccc(-c3cccc(CN4CCC4)c3)cc2c1=O)NC1CCCC1
pIC50 [1]: 6.62

O=C(Cn1c(-c2ccccc2)nc2ccc(-c3ccc(CN4CCOCC4)cc3)cc2c1=O)NCC1CC1
pIC50 [1]: < 4.70

O=C(Cn1c(-c2ccccc2)nc2ccc(-c3cccc(CN4CCCC4)c3)cc2c1=O)NCC1CC1
pIC50 [1]: 6.41

CC(C)(C)NC(=O)Cn1c(-c2ccccc2)nc2ccc(-c3cccc(CN4CCC4)c3)cc2c1=O
pIC50 [1]: 6.73

CC(C)NC(=O)Cn1c(-c2cccc(Cl)c2)nc2ccc(-c3cccc(CN4CCCCC4)c3)cc2c1=O
pIC50 [1]: 8.05

CC(C)NC(=O)Cn1c(-c2cccc(Cl)c2)nc2ccc(-c3cccc(CN(C)C)c3)cc2c1=O
pIC50 [1]: 7.72

COc1cccc(-c2nc3ccc(-c4ccc(CN(C)C)s4)cc3c(=O)n2CC(=O)NC(C)C)c1
pIC50 [1]: 6.30

COc1cccc(-c2nc3ccc(-c4cccc(CN(C)C)n4)cc3c(=O)n2CC(=O)NC(C)C)c1
pIC50 [1]: 7.43

COc1cccc(-c2nc3ccc(-c4cccc(CN(C)C)c4)cc3c(=O)n2CC(=O)NC(C)C)c1
pIC50 [1]: 8.05 | microsomal CLint [2]: 45 µL/min/mg

CC(C)CNC(=O)Cn1c(-c2ccccc2)nc2ccc(-c3cccc(CN4CCC4)c3)cc2c1=O
pIC50 [1]: 5.98

NCc1cccc(-c2ccc3nc(-c4ccccc4)n(CC(=O)NCC4CC4)c(=O)c3c2)c1
pIC50 [1]: 5.92

O=C(Cn1c(-c2ccccc2)nc2ccc(-c3cccc(CN4CCCCC4)c3)cc2c1=O)NCC1CC1
pIC50 [1]: 7.22

O=C(Cn1c(-c2ccccc2)nc2ccc(-c3ccc(CN4CCCCC4)cc3)cc2c1=O)NCC1CC1
pIC50 [1]: < 4.70

CC(C)NC(=O)Cn1c(-c2cccc(Cl)c2)nc2ccc(-c3cccc(CN4CCC4)c3)cc2c1=O
pIC50 [1]: 7.22

COc1ccccc1-c1nc2ccc(-c3cccc(CN4CCC4)c3)cc2c(=O)n1CC(=O)NC(C)C
pIC50 [1]: 6.21

COc1cccc(-c2nc3ccc(-c4cccc(CN5CCCCC5)c4)cc3c(=O)n2CC(=O)NC(C)C)c1
pIC50 [1]: 8.70

CNCc1cccc(-c2ccc3nc(-c4ccccc4)n(CC(=O)NCC4CC4)c(=O)c3c2)c1
pIC50 [1]: 6.49

O=C(Cn1c(-c2ccccc2)nc2ccc(-c3ccccc3CN3CCOCC3)cc2c1=O)NCC1CC1
pIC50 [1]: < 4.70

CN(C)Cc1cccc(-c2ccc3nc(-c4ccccc4)n(CC(=O)NCC4CC4)c(=O)c3c2)c1
pIC50 [1]: 6.50

CC(C)NC(=O)Cn1c(-c2ccccc2)nc2ccc(-c3cccc(CN4CCC4)c3)cc2c1=O
pIC50 [1]: 6.40

COc1cccc(-c2nc3ccc(-c4cc(CN(C)C)ccc4F)cc3c(=O)n2CC(=O)NC(C)C)c1
pIC50 [1]: 8.15 | microsomal CLint [2]: 58 µL/min/mg | Papp A→B [3]: 12.1 ×10⁻⁶ cm/s | Papp B→A [17]: 23.3 ×10⁻⁶ cm/s

O=C(Cn1c(-c2ccccc2)nc2ccc(-c3ccccc3CN3CCCCC3)cc2c1=O)NCC1CC1
pIC50 [1]: < 4.70

COc1cccc(-c2nc3ccc(-c4cncc(CN(C)C)c4)cc3c(=O)n2CC(=O)NC(C)C)c1
pIC50 [1]: 7.11
